Structures can show the parent of a compound that is named as a salt. The source made the active and inactive calls. The calls are words filed in the database; no cut-off is given here.
Key:
A549 [1] = experiment: Antiproliferative against human A549 cells assessed as viable cells pretreated with MS023 for 24 hrs followed by compound addition at 10 uM measured after for 24 hrs relative to control; conditions: A549, 24 h, read-out: Activity
PEO1 [2] = experiment: Antiproliferative activity against BRCA2 deficient human PEO1 cells at 3.75 to 60 nM in presence of MS023; assay type: functional, cell-based; conditions: dose 3.75-60 nM
Outline: (§1)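 PEO1 and PEO4 ovarian cells seeded 3,000/well; treated one day after plating with MS023 and/or BMN-673 or DMSO vehicle, medium with inhibitors replenished every 48 h. Six days after first treatment, nuclei stained with Hoechst 33342 (10 µg/ml final, 30 min) and counted by plate imaging; counts normalized to DMSO wells. Combination effect expressed as Bliss score.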

A549 [3] = experiment: Antiproliferative against human A549 cells expressing MTAP clone 2 assessed as […] treated at 25 to 50 nM for 7 days in presence of MS023 with replenishment of medium for every 48 hrs by MTT assay relative to control; assay type: functional; design: scale not given: the % may be the effect or the level left; conditions: dose 25-50 nM, time 7 day
A549 [4] = experiment: Antiproliferative against human A549 cells expressing MTAP clone 1 assessed as […] treated at 25 to 50 nM for 7 days in presence of MS023 with replenishment of medium for every 48 hrs by MTT assay relative to control; assay type: functional; design: scale not given: the % may be the effect or the level left; conditions: dose 25-50 nM, time 7 day
PEO1 [5] = experiment: Antiproliferative activity against BRCA2 deficient human PEO1 cells assessed as bliss energy score at 3.75 to 60 nM in presence of MS023; assay type: functional; conditions: dose 3.75-60 nM; outline: as §1
A549 [6] = experiment: Induction of DNA damage in human A549 cells assessed as increase in stained cells at 50 nM for 7 days in presence of MS023 by gamma-H2AX analysis (reference value: 3.9%); assay type: functional; conditions: time 7 day
Outline: (§2)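 A549 cells grown on coverslips under MTT treatment conditions (inhibitors replenished every 48 h) for 7 days with MS023 (0.2–2 µM) and/or BMN-673 (50 nM); fixed in 4% paraformaldehyde, Triton-permeabilized, stained with anti-γ-H2AX (1:1000, 16 h, 4 °C) and Alexa488 secondary, DAPI counterstain. ≥200 cells imaged; fraction with >5 foci reported; unpaired t tests.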

A549 [7] = experiment: Induction of cell death in human A549 cells at 0.3 nM in presence of 2 uM MS023 by viacount reagent based analysis; assay type: functional
A549 [8] = experiment: Induction of cell death in human A549 cells assessed as bliss energy score at 0.3 nM in presence of GSK 591 by viacount reagent based analysis; assay type: functional
PEO1 [9] = experiment: Antiproliferative activity against BRCA2 deficient human PEO1 cells at 3.75 to 60 nM; assay type: functional, cell-based; conditions: dose 3.75-60 nM; outline: as §1
A549 [10] = experiment: Induction of DNA damage in human A549 cells assessed as increase in stained cells at 50 nM for 7 days by gamma-H2AX analysis (reference value: 3.9%); assay type: functional; conditions: time 7 day; outline: as §2
A549 [11] = experiment: Antiproliferative against human A549 cells assessed as killed cells at 0.3 nM treated for 7 days in presence of MS023 with replenishment of medium for every 48 hrs by MTT assay relative to control; conditions: time 7 day
A549 [12] = experiment: Induction of DNA damage in human A549 cells at 50 nM in presence of MS023 for 7 days by gamma-H2AX analysis; assay type: functional, cell-based; conditions: time 7.0 day; outline: as §2
[13] = Antiproliferative activity against human PEO4 cells expressing BRCA2 mutant assessed as bliss energy score at 3.75 to 60 nM in presence of MS023; assay type: functional; conditions: dose 3.75-60 nM; outline: as §1
A549 [14] = experiment: Induction of cell death in human A549 cells assessed as bliss energy score at 0.3 nM in presence of EPZ 15666 by viacount reagent based analysis; assay type: functional
A549 [15] = experiment: Induction of DNA damage in human A549 cells assessed as increase in stained cells at 1 nM for 7 days by gamma-H2AX analysis (reference value: 3.9%); assay type: functional; conditions: time 7 day
PEO4 [16] = experiment: Antiproliferative activity against human PEO4 cells expressing BRCA2 mutant at 3.75 to 60 nM; assay type: functional, cell-based; conditions: dose 3.75-60 nM; outline: as §1
A549 [17] = experiment: Induction of DNA damage in human A549 cells at 50 nM for 7 days by gamma-H2AX analysis; assay type: functional, cell-based; conditions: time 7.0 day; outline: as §2
PEO4 [18] = experiment: Antiproliferative activity against human PEO4 cells expressing BRCA2 mutant at 3.75 to 60 nM in presence of MS023; assay type: functional, cell-based; conditions: dose 3.75-60 nM; outline: as §1
A549 [19] = experiment: Synergistic antiproliferative activity against human A549 cells pretreated with MS023 for 24 hrs followed by compound addition at 10 uM measured after for 24 hrs relative to control; assay type: functional
Outline: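 A549 seeded 20K/well; next day 16.5 μM MS023 or DMSO for 24 h, then 181 epigenetic library drugs at 10 μM for 24 h. Viability by Viacount flow cytometry after trypsinization; heat-killed well as total death control. Synergy Index = (monotherapy viability × MS023 viability effect)/combination viability; also synergy percentage (1 − 1/SI)×100.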

In the case of `N#CC[C@H](C1CCCC1)n1cc(-c2ncnc3[nH]ccc23)cn1` [RUXOLITINIB], the viability at 10 µM (A549 [1]) is reported as 54.2%.
Work on `CN1CCC(CNc2ccc3ncc(-c4cccc(OC(F)(F)F)c4)n3n2)CC1` [SGI-1776] yielded a viability at 10 µM (A549 [1]) of 54.2%.
`CC(NC(=O)c1ccccc1/N=C/c1c(O)ccc2ccccc12)c1ccccc1` (centres undefined) [SIRTINOL] gave a viability at 10 µM (A549 [1]) of 54.2%.
Molecule `O=C(Nc1cccc(Cl)c1)Nc1ncc(CCNc2ncnc3ccsc23)s1` [SNS-314 MESYLATE] has a viability at 10 µM (A549 [1]) of 54.2%.
Work on `O=C(O)CCCc1ccccc1` [SODIUM PHENYLBUTYRATE] yielded a viability at 10 µM (A549 [1]) of 54.2%.
`CC(=O)Nc1ccc(C(=O)Nc2ccccc2N)cc1` [TACEDINALINE] showed a viability at 10 µM (A549 [1]) of 54.2%.
Molecule `CCS(=O)(=O)c1cccc(-c2cc(C(=O)NC3CCN(C)CC3)c(C)c3[nH]c4ncc(C)cc4c23)c1` [TAK-901] has a viability at 10 µM (A549 [1]) of 54.2%.
In the case of `Cn1ncnc1[C@H]1c2n[nH]c(=O)c3cc(F)cc(c23)N[C@@H]1c1ccc(F)cc1` [TALAZOPARIB], the Activity (PEO1 [2]) is reported as “Active”, the Activity (A549 [3]) is reported as 50% and the Activity (A549 [4]) is reported as 50%. For the same molecule, the Activity (PEO1 [5]) was 17.98, the Activity (A549 [6]) was 69.5% and the Activity (A549 [7]) was “Active”. For the same molecule, the Activity (A549 [8]) was 19.892, the Activity (PEO1 [9]) was “Active” and the Activity (A549 [10]) was 40.4%. The Activity (A549 [11]) was over 80%, the Activity (A549 [12]) was “Active” and the Activity [13] was 21.64. For the same molecule, the Activity (A549 [14]) was 13.506, the Activity (A549 [15]) was 24.8% and the Activity (PEO4 [16]) was “inactive”. The Activity (A549 [17]) was “Active” and the Activity (PEO4 [18]) was “Active”.
With `O=C(O)C(O)C(O)C(=O)O` (centres undefined) [TARTARIC ACID] the viability at 10 µM (A549 [1]) was 54.2%.
Molecule `C[C@@H]1CCN(C(=O)CC#N)C[C@@H]1N(C)c1ncnc2[nH]ccc12` [TOFACITINIB] has a viability at 10 µM (A549 [1]) of 54.2%.
`N[C@@H]1C[C@H]1c1ccccc1` [TRANYLCYPROMINE HYDROCHLORIDE] gave a viability at 10 µM (A549 [1]) of 54.2%.
`CC(/C=C/C(=O)NO)=C\[C@@H](C)C(=O)c1ccc(N(C)C)cc1` [TRICHOSTATIN] showed a viability at 10 µM (A549 [1]) of 54.2%.
With `CCCC(CCC)C(=O)O` [VALPROIC ACID] the viability at 10 µM (A549 [1]) was 54.2%.
Work on `C[C@]1(c2nc3c(C(N)=O)cccc3[nH]2)CCCN1` [VELIPARIB] yielded a viability at 10 µM (A549 [1]) of 54.2% and an Activity (A549 [19]) of 98%.
`O=C(CCCCCCC(=O)Nc1ccccc1)NO` [VORINOSTAT] showed a viability at 10 µM (A549 [1]) of 54.2%.
Molecule `C[C@H](NC(=O)/C(C#N)=C/c1cccc(Br)n1)c1ccccc1` [WP 1066] has a viability at 10 µM (A549 [1]) of 54.2%.
`O=c1ncccn1[C@@H]1O[C@H](CO)[C@@H](O)[C@H]1O` [ZEBULARINE] gave a viability at 10 µM (A549 [1]) of 54.2%.

— ChEMBL document CHEMBL5712922, “Synergistic effects of type I PRMT and PARP inhibitors against non-small cell lung cancer cells” (Clin Epigenetics, 2021)
